Assays:
[1] = Antitumor activity against mouse EAC cells transplanted in Swiss albino mouse assessed as tumor weight inhibition in ascetic fluid at 0.2 mmol/kg, ip administered qd for 7 days measured on 8th day; assay type: functional; settings: Ehrlich, 168 h, read-out: GI
How it was run: (§1)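 Ehrlich ascites carcinoma cells (9 days old) were taken from a donor mouse into sterile isotonic saline and adjusted to 10 × 10⁶ cells/mL. Mice received 0.1 mL per 10 g ip on day 0. Compound in PBS pH 7.2 (0.1 mL/10 g) was given ip on days 1–7 at 24-h intervals; controls received vehicle only. On day 8, after 6 h fasting, peritoneal cells were counted and ascitic fluid weight was taken from body weight before and after fluid removal.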

[2] = biological target: Histone deacetylase 1 (Homo sapiens, UniProt Q13547); test: Inhibition of HDAC1 by fluorescent activity assay
Sequence of Histone deacetylase 1 (Q13547 whole entry): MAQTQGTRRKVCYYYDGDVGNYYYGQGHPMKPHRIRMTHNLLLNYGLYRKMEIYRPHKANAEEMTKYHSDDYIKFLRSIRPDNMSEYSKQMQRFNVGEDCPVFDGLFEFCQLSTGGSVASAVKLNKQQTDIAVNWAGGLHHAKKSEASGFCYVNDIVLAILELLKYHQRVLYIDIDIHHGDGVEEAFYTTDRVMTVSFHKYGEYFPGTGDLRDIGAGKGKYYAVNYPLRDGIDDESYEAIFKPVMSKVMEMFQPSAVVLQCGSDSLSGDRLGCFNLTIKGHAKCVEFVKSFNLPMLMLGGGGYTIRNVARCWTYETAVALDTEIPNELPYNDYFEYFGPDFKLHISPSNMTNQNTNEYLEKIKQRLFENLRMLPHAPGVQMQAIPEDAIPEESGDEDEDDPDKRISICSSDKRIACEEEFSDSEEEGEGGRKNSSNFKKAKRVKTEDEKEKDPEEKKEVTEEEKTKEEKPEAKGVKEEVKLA

[3] = system: HCT-116; test: Antiproliferative activity against human HCT116 cells by MTT assay; assay type: functional, cell-based
[4] = Antitumor activity against mouse EAC cells transplanted in Swiss albino mouse assessed as tumor cell inhibition in ascetic fluid at 0.2 mmol/kg, ip administered qd for 7 days measured on 8th day; assay type: functional; settings: Ehrlich, 168 h, read-out: GI; how it was run: as §1
[5] = Antitumor activity against mouse EAC cells transplanted in Swiss albino mouse assessed as tumor weight inhibition in ascetic fluid at 1 mg/kg, ip administered qd for 7 days measured on 8th day; assay type: functional; settings: Ehrlich, 168 h, route intraperitoneal, read-out: GI
How it was run: (§2)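 Swiss albino mice were inoculated ip on day 0 with 9-day-old Ehrlich ascites carcinoma cells from a donor mouse (10 × 10⁶ cells/mL in isotonic saline, 0.1 mL per 10 g). Mitomycin-C served as the standard at 1 mg/kg; controls received vehicle only. Mice were sacrificed on day 8 after 6 h without food and water. Peritoneal fluid cells were counted, and ascitic fluid weight came from body weight before and after draining the cavity.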

[6] = Antitumor activity against mouse EAC cells transplanted in Swiss albino mouse assessed as tumor cell inhibition in ascetic fluid at 1 mg/kg, ip administered qd for 7 days measured on 8th day; assay type: functional; settings: Ehrlich, 168 h, route intraperitoneal, read-out: GI; how it was run: as §2

IC50 [2]	IC50 [3]	SMILES	inhibition in vivo at 200 µmol/kg [1]	inhibition in vivo at 200 µmol/kg [4]	inhibition in vivo at 1 mg/kg [5]	inhibition in vivo at 1 mg/kg [6]
8 nM	80 nM	O=C(NO)c1cnc(Nc2nnc(-c3ccccc3)s2)nc1	14.2%	29.5%	–	–
10 nM	160 nM	O=C(NO)c1cnc(Nc2nnc(-c3ccc(Cl)cc3)s2)nc1	48.3%	32%	–	–

Continued, compound first:

SMILES	IC50 [2]	IC50 [3]	inhibition in vivo at 200 µmol/kg [1]	inhibition in vivo at 200 µmol/kg [4]	inhibition in vivo at 1 mg/kg [5]	inhibition in vivo at 1 mg/kg [6]
O=C(NO)c1cnc(Nc2nnc(-c3ccc(F)cc3)o2)nc1	9 nM	60 nM	24.1%	16.4%	–	–
CN(C)c1ccc(-c2nnc(Nc3ncc(C(=O)NO)cn3)o2)cc1	9 nM	200 nM	55.5%	56.8%	–	–
CN(C)c1ccc(-c2nnc(Nc3ncc(C(=O)NO)cn3)s2)cc1	11 nM	200 nM	61.1%	51.1%	–	–
CO[C@@]12[C@H](COC(N)=O)C3=C(C(=O)C(C)=C(N)C3=O)N1C[C@@H]1N[C@@H]12 [MITOMYCIN]	–	–	–	–	100%	100%

Reference: ChEMBL document CHEMBL1833854, “2,5-Disubstituted-1,3,4-oxadiazoles/thiadiazole as surface recognition moiety: design and synthesis of novel hydroxamic acid based histone deacetylase inhibitors” (Bioorg Med Chem Lett, 2011)
